Source: PubChem
A selection: hits, their analogues and other compounds. The true share with any hit is near 3.9%.
CRFBP-R2 agonist = CRF-BP/CRF-R2 complex agonism; 350,000 tested, 0.46% active; AID 588473; HEK293 CRF-R2/CRF-BP, calcium dye fluorescence (FLIPR); percent of saturating CRF peptide response; activation, % at 13.2 µM;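 active = activation of at least 50%, plus an integration ratio under a set limit after plate pattern correction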;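 note: plate controls were neutral control wells without compound for no effect and CRF at EC100 for full effect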
TAAR1 ag = human TAAR1 agonism. CHO RD-HGA16 TAAR1, Fluo-8 calcium fluorescence; vehicle wells 0%, saturating PEA agonist 100%. Q96RJ0. 360,000 tested, 0.99% active. activation, % at 3 µM. AID 624467;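 active = activation above the mean activation of all test compounds in the run plus 3 SD, cut at about 38% in these data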
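Test system: RD-HGA16 (CHO) cells co-expressing Gα16 and hTAAR1; dosing: one-point dosing at 3 µM (nominal); timing: 17-24 h seeding, 75 min 37 °C dye, 30 min RT; signal: kinetic Fluo-8 calcium fluorescence; read-out basis: % activation relative to PEA EC100 response; controls: DMSO and PEA EC100; replicates: n 1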
CRFR2-BP antag = blocks CRF-induced signaling of the CRF-BP/CRF-R2 complex; HEK293 CRF-R2/CRF-BP, CRF-induced calcium fluorescence; inhibition, % at 11.8 µM; 350,000 tested, 0.59% active; AID 588475;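 active = inhibition of the ligand-induced calcium signal above about 50% at the single tested concentration, limit read from the data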
TMEM16A act = activates or potentiates the mouse TMEM16A chloride channel | Q8BHY3 | AID 623877 | 340,000 tested, 0.3% active | B-score at 10 µM | HEK293 TMEM16A/YFP-H148Q/I152L, iodide quench fluorescence; hits give low values;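 active = fluorescence-ratio B-score plate-corrected deviation score at least 3 library SD below zero, with starting fluorescence score within 5 deviations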;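 note: channel opened by trigger with iodide after compound preincubation; score built on the fluorescence ratio of max minus min over baseline; more negative score means more quench and so TMEM16A activation or potentiation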
TMEM16A inh = mouse TMEM16A channel inhibition, primary screen; Q8BHY3; HEK293 TMEM16A/YFP iodide influx fluorescence, ionomycin; normalized B-score (activity score, 25-100; higher = stronger inhibition) at 10 µM; 310,000 tested, 1.2% active; AID 588511;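 active = ratio plate-corrected score three or more library SD toward inhibition, starting fluorescence score within five deviations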;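 note: score derived from kinetic fluorescence span divided by baseline fluorescence per well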
TAAR1 antagonist = antagonists of human TAAR1 | Q96RJ0 | CHO RD-HGA16 TAAR1, Fluo-8 calcium fluorescence, antagonist | inhibition, % at 3 µM | 360,000 tested, 1.5% active;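 active = inhibition above a per-plate cutoff, the mean inhibition of test compounds on that plate plus 3 SD, cut at about 49% in these data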;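 note: 0% = DMSO plus EC80 beta-PEA response and 100% = DMSO alone without agonist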
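Test system: hTAAR1-expressing CHO RD-HGA16 cells, Gα16-coupled; Probe or stimulus: EC80 β-phenethylamine stimulus; Compound dosing: single nominal final test compound concentration of 3 µM; Timing: 140 s kinetic read after compound, 140 s after agonist; Signal: Fluo-8 calcium-sensitive fluorescence; Measure: % inhibition of agonist calcium response; Controls: DMSO and EC80 PEA controls.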
TMEM16A reconf = TMEM16A (mouse) chloride channel inhibition, re-confirmation; shares compounds with TMEM16A inh; HEK293 TMEM16A/YFP-H148Q, iodide quench fluorescence; ionomycin added to raise cell calcium; inhibition, % at 10 µM; 2,300 tested, 39% active;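 active = mean duplicate percent inhibition, scaled so buffer wells are 0 and the reference blocker 100, over three buffer SD above buffer mean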
HEK293 Ca mobil = alters calcium mobilization in TMEM16A HEK293 cells, counter-screen; shares compounds with TMEM16A inh; TMEM16A/YFP HEK293, Fluo4 calcium mobilization; calcium response (% of ionomycin), % at 10 µM; 2,300 tested, 2% active; AID 652231;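 active = duplicate-averaged calcium signal over 20% of the ionomycin maximum, relative to buffer baseline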;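 note: each well's signal is peak minus trough fluorescence divided by its pre-addition baseline; 0% = buffer wells and 100% = ionomycin wells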
Parental YFP cnt = counter-screen for TMEM16A inhibitors: effect in parental YFP-HEK293 cells; 2,300 tested, under 10 active; YFP ratio F(max-min)/F0 at 10 µM; AID 652233; iodide YFP quench, ionomycin; shares compounds with TMEM16A inh;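 active = yellow fluorescent protein signal ratio exceeding the buffer control mean by over 5 SD of those controls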;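 note: ratio is mean of duplicate wells from kinetic YFP trace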
ClC-1 inh = rat ClC-1 inhibition, TMEM16A specificity screen. 2,300 tested, under 10 active. CHO ClC-1-YFP, iodide influx fluorescence quench; iodide control reads 0, buffer control 100. AID 652236. ratio percent, % at 10 µM. shares compounds with TMEM16A inh;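 active = duplicate-mean ratio percent above the mean of iodide-only control wells, which defines zero, plus 5 of their SD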;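 note: higher percent means stronger block of ClC-1 iodide influx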
Target sequence (P35524 whole entry, looked up): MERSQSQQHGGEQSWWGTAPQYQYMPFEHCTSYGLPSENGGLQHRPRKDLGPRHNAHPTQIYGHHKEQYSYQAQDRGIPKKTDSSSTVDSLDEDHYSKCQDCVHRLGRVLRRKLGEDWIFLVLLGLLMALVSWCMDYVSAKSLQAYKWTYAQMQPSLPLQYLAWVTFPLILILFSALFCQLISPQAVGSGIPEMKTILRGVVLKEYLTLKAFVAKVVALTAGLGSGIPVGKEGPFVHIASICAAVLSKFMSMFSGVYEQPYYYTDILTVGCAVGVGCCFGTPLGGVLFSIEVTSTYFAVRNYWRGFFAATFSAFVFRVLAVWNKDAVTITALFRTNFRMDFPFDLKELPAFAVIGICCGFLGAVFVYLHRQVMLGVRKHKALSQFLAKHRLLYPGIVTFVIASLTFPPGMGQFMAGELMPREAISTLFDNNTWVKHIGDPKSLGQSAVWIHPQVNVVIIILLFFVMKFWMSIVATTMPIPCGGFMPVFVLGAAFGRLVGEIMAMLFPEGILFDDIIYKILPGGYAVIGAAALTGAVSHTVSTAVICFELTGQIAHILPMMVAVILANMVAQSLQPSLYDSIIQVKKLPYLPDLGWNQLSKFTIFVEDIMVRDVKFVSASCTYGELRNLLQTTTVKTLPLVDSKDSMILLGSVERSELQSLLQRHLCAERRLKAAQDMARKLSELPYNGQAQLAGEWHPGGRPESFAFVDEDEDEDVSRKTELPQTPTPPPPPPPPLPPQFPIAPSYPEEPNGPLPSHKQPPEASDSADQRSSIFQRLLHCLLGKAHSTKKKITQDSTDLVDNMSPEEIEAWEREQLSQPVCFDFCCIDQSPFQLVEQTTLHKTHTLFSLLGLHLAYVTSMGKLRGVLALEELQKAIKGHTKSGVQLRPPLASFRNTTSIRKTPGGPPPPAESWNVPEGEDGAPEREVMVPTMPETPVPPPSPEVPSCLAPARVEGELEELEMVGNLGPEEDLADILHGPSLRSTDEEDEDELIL
Starred values were filed as active, the others as inactive; i = inactive; x = no result given.

SMILES	CRFBP-R2 agonist	TAAR1 ag	CRFR2-BP antag	TMEM16A act	TMEM16A inh	TAAR1 antagonist	TMEM16A reconf	HEK293 Ca mobil	Parental YFP cnt	ClC-1 inh
CCOC(=O)Cc1csc(NC(=O)c2ccncc2)n1	4.0	8.2	-1.7	i	100*	-7.4	19.0%*	i	-0.847	-10.5
O=S(=O)(c1ccc(C2CCCCC2)cc1)N1CCCC1	-0.3	6.7	-3.0	i	25*	10.6	i	i	-0.827	0.5
Cc1cc(NCC(=O)Nc2ccc(C)c(S(=O)(=O)N3CCOCC3)c2)ccc1Br	-2.1	18.1	-10.8	x	x	33.4	x	x	x	x
O=S(=O)(Nc1nc2ccccc2nc1Cl)c1cccc(C(F)(F)F)c1	0.2	1.9	16.3	i	25*	-4.6	21.0%*	i	-1.06	-10.0
O=c1c2cc(Br)ccc2nc(-c2cccc(C(F)(F)F)c2)n1O	148.4*	46.2*	33.0	i	100*	-9.3	59.5%*	107.5%*	-1.08	-43.0
C=C(C)COc1ccc2c3c(c(=O)oc2c1OCC(=C)C)CCC3	3.1	12.1	-28.4	i	100*	37.1	17.0%*	i	-1.04	-2.5
CCCc1ccc(Oc2c(-c3ccc(O)c(C)c3O)n[nH]c2C)cc1	4.8	7.2	-41.9	i	100*	11.0	i	i	-1.16	-7.0
COc1ccc(/C(N)=N/OC(=O)C2CCC(=O)N2S(=O)(=O)c2ccc(C)cc2)cc1OC (stereo not given)	-1.6	2.0	-5.5	i	i	-17.6	x	x	x	x
CCC(=O)Nc1ccc(NC(=S)NC(=O)c2oc3ccccc3c2C)cc1	15.5	6.3	20.8	i	i	-24.9	x	x	x	x
COc1ccc(NC(=O)C2=NN(c3ccccc3)C(=O)CC2)cn1	1.9	2.1	3.7	i	x	-18.7	x	x	x	x
CNC[C@@H]1OCc2cnnn2CCCC(=O)N([C@@H](C)CO)C[C@H]1C	x	4.9	x	x	x	-16.3	x	x	x	x
CCN(c1ccccc1)S(=O)(=O)c1cc(C(=O)Nc2cccc(Cl)c2)ccc1F	1.9	7.5	-24.5	i	100*	32.0	i	i	-1.16	-7.0
Cc1cc(C(=O)NC2CCCc3c2cnn3-c2cccc(C)c2C)no1 (stereo not given)	1.2	1.4	10.2	i	25*	13.9	i	i	-0.792	-11.0
O=C(Nc1ccccc1)c1ccc(-c2ccccc2Cl)o1	0.6	6.8	-7.3	i	i	1.1	x	x	x	x
O=C1C2C3C=CC(C3)C2C(=O)N1CCc1ccccc1 (stereo not given)	0.2	0.2	-3.1	i	i	-4.8	x	x	x	x
COC(=O)c1ccc(N2NC(=O)/C(=C/c3cc(OC)c(OC)c(OC)c3)C2=O)cc1	-0.3	1.4	0.1	i	i	-23.8	x	x	x	x
Cc1cc(C)nc(N2CCN(c3ncnc4c3cnn4Cc3ccc(Cl)cc3Cl)CC2)n1	-0.2	x	19.6	x	100*	x	28.5%*	i	-1.03	-20.0
CCCc1cc(C(=O)N2CCN(c3ccc(C(F)(F)F)cn3)CC2)sc1C	1.7	1.9	7.5	i	100*	-9.6	i	i	-1.25	-5.5
